Compound activity from PubChem.
hERG protect = hERG (human) protection from proarrhythmic block; CHO-hERG, FluxOR thallium flux, dofetilide IC70 present; activation (rescue from dofetilide block), less the hit threshold, % at 10 µM; 310,000 tested, 0.51% active;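 active = activation above the mean of controls blocked by dofetilide plus 5 SD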;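 note: thallium influx through hERG after potassium depolarization seen as dye fluorescence rise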
KCNK3 block = human KCNK3 channel inhibition, primary screen; CHO-KCNK3 thallium flux, FluxOR fluorescence; active compounds read low; B-score at 10 µM; 340,000 tested, 0.84% active; O14649;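 active = B-score under library mean minus 4 SD, starting fluorescence ratio at most library mean plus 5 SD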;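 note: more negative B-score means stronger inhibition of thallium flux through KCNK3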
KCNQ1 block = human KCNQ1 channel inhibition. B-score at 10 µM. P51787. CHO-K1 KCNQ1, FluxOR thallium flux fluorescence; active compounds read high. 310,000 tested, 1.3% active. AID 2642;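 active = compounds whose thallium flux B-score, printed positive for inhibition, exceeds three library SD while starting fluorescence stays within three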;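 note: channel opened by potassium depolarization with thallium stimulus after 20 min compound exposure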
Target sequence (P51787 whole entry, looked up): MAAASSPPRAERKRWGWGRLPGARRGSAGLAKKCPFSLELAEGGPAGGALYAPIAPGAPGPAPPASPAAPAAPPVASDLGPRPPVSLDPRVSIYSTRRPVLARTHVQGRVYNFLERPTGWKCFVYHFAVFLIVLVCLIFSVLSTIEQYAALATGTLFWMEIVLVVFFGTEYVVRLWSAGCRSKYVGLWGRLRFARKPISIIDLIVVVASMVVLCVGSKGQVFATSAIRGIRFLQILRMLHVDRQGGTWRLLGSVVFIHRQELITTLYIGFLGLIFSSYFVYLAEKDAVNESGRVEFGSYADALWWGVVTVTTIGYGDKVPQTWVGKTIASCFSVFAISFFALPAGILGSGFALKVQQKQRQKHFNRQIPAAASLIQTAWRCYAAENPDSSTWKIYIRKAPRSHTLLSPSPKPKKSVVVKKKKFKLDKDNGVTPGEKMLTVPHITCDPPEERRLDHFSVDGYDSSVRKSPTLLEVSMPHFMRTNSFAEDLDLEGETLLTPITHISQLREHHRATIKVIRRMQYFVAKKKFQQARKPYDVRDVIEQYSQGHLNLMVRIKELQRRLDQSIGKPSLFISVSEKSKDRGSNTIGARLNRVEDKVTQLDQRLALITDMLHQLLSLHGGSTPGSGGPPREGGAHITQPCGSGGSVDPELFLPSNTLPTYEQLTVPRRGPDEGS
KCNQ1 act = potentiates or activates the human KCNQ1 potassium channel | CHO-K1 KCNQ1, thallium flux FluxOR fluorescence; active compounds read high | B-score at 10 µM | 310,000 tested, 0.35% active | AID 2648;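 active = fluorescence ratio B-score, a plate-corrected score, at least three library SD, with initial intensity B-score within 5 SD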
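System: Stable KCNQ1 CHO-K1 line | Incubation: 90 min dye loading and 20 min compound exposure, both at room temperature | Measure: Ratio B score | Medium: Assay buffer for compound exposure, DMSO matched across wells | Compound dosing: Single-concentration screen | Probe or stimulus: K+/Tl+ depolarizing stimulus | Measured by: Kinetic FluxOR fluorescence, 10 s baseline plus 110 s post-stimulus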
Kir21 block = inhibitors of mouse Kir2.1 inward-rectifier potassium channel; AID 1672; 310,000 tested, 0.85% active; HEK293-Kir2.1, FluxOR thallium flux fluorescence; active compounds read low; B-score at 10 µM;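 active = fluorescence ratio B-score at or below minus 3 SD of library scores, with starting-brightness B-score within 2 SD, cut at about -4.2 in these data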;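 note: channel flux triggered by added potassium and thallium sulfate stimulus; B-score of peak minus minimum fluorescence over baseline after thallium stimulus; more negative B-score means stronger Kir2.1 block with less thallium influx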
KCNK9 block = blocks the human KCNK9 two-pore domain potassium channel | B-score at 10 µM | HEK293 KCNK9, FluxOR thallium flux fluorescence; active compounds read low | Q9NPC2 | AID 488922 | 310,000 tested, 1.2% active;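 active = ratio B-score over 3 SD below the library mean, with starting fluorescence within 5 SD of its mean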;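 note: negative B-score means less thallium flux so channel inhibition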
KCNK9 inh conf = confirmation of human KCNK9 potassium channel inhibitors; shares compounds with KCNK9 block; HEK293 KCNK9 cells, FluxOR thallium flux fluorescence; inhibition, % at 10 µM; 4,900 tested, 43% active; AID 492992;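 active = thallium signal inhibited by more than 5 SD of the compound-free buffer control wells, on both duplicate plates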;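 note: 0% = assay buffer control wells without compound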
Kir21 sel = mouse Kir2.1 off-target activity of KCNK9 modulators; 4,900 tested, 4% active; shares compounds with KCNK9 block; inhibition, % at 10 µM; Kir2.1 cells, FluxOR thallium flux fluorescence; AID 492993;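 active = thallium signal drop more than 5 SD beyond the mean of the no-compound control wells, seen in both duplicate plates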;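 note: signal is fluorescence rise after thallium addition divided by baseline fluorescence; plate controls were assay buffer only for no effect and full block by chlorpromazine control for full effect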
KCNK9 uninduced = non-induced cell nonspecific activity of KCNK9 modulators. shares compounds with KCNK9 block. non-induced KCNK9-HEK293, FluxOR thallium flux. 4,900 tested, 40% active. AID 492997. inhibition, % at 10 µM;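 active = thallium signal drop beyond 5 SD of the untreated control mean, on both duplicate plates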;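 note: plate controls were buffer only IC0 wells for no effect and SID17386958 at its maximal inhibitory level for full effect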
Starred values were filed as active, the others as inactive; i = inactive; x = no result given. Most compounds without a hit are left out; they make up all but 3.7% or so of the library.

SMILES	hERG protect	KCNK3 block	KCNQ1 block	KCNQ1 act	Kir21 block	KCNK9 block	KCNK9 inh conf	Kir21 sel	KCNK9 uninduced
CC(C)=CCc1c(-c2ccc(O)cc2O)oc2c3c(cc(O)c2c1=O)OC(C)(C)C=C3	-9	x	i	i	0.67	i	i	i	i
CC1SCC(NC(=O)c2ccccc2Cl)CS1 (stereo not drawn)	-8	i	i	i	-0.47	i	x	x	x
O=C(COC(=O)CCC(=O)c1cccs1)NCc1ccccc1	-2	i	i	i	-0.25	i	x	x	x
COc1ccccc1C(=O)NC(=O)COC(=O)Cn1[nH]c(=O)c2ccccc2c1=O	-14	i	i	i	2	i	x	x	x
Cc1ccc(SCc2cc(=O)[nH]c(/N=C(\N)Nc3ccc(C)c(C)c3)n2)cc1	-9	i	i	i	-0.11	i	i	i	i
O=C1C(Cc2ccccc2)Nc2ncnc(N3CCCCC3)c2N1Cc1ccc(Cl)cc1 (stereo not drawn)	-8	i	i	i	-1.2	-17*	76%*	i	34%*
CCOc1ccccc1N1CCN(C(=O)c2cc3cc(OC)ccc3[nH]2)CC1	-4	i	i	i	0.3	i	i	i	i
FC(F)(F)c1nnc(-c2ccccc2)nc1Sc1ccc(Cl)cc1	-18	i	i	i	1.5	i	i	i	i
Cc1ccc(S(=O)(=O)NC(=O)c2ccc(-c3ccc(C)c4ccccc34)o2)cc1	-19	i	i	i	0.46	i	i	i	i
COc1ccc(OC)c(CN2CCCC(C(=O)c3ccccc3SC)C2)c1 (stereo not drawn)	-13	i	i	i	-1.7	i	i	i	i
CCCCn1nc(C(=O)NC2CCCCCC2)c2ccccc2c1=O	x	i	x	x	x	x	x	x	x
COc1ccc2cc(C#N)c(N3CCN(C(=O)c4ccccc4C)CC3)nc2c1	-12	i	i	i	-1.2	i	i	i	i
Cc1cc(C)c(C(=O)N2CCCC(Nc3ccc(C)c(C)c3)C2)o1 (stereo not drawn)	-9	i	i	i	-2.4	i	i	i	i
CCN(C(=O)c1ccc2c(=O)n3c(nc2c1)CCCCC3)c1ccccc1C	-14	i	i	i	-0.13	i	x	x	x
COc1ccccc1-c1nc(C#N)c(N2CCN(c3cccc(Cl)c3)CC2)o1	-13	i	i	i	-1.8	-8.6*	48%*	i	i
CC(C)COc1ccc(C(=O)Nc2scc(-c3ccc(Cl)cc3Cl)c2C(N)=O)cc1	-12	i	i	i	-0.54	i	i	i	i
COC(=O)c1ccccc1NC(=O)C1CCCN(S(=O)(=O)c2ccc(F)cc2)C1 (stereo not drawn)	-1	i	i	i	1.4	i	i	i	i
Clc1ccccc1OCCN1CCC(Cc2ccccc2)CC1	-12	i	i	i	-4.3	i	i	i	i
CC(OC(=O)c1nc(-c2ccccc2)n(-c2ccccc2)n1)C(=O)Nc1cc(Cl)cc(Cl)c1 (stereo not drawn)	-8	i	i	i	0.68	i	x	x	x
CN(Cc1c(F)cccc1Cl)C(=O)c1ccc(NC(=O)CC2SC(N3CCCC3)=NC2=O)cc1 (stereo not drawn)	-14	i	i	i	-0.06	i	x	x	x
Cc1cc(C)c2c(N)c(C(=O)c3ccc(Cl)cc3)sc2n1	-3	i	i	i	-2	i	x	x	x
O=C(Nc1nc2c(s1)CCCC2)c1cccnc1	-12	i	i	i	-0.68	i	x	x	x
CC(C)C(C)NC(=O)COC(=O)c1cccc(C(=O)OCC(=O)NC(C)C(C)C)n1 (stereo not drawn)	-17	i	i	i	-0.03	i	x	x	x
CCCNC(=O)c1onc(CSc2ccc(Cl)cc2)c1C(=O)NCC1CC1	-10	i	i	i	1.2	i	i	i	i
CCCn1c(=O)c2c(nc3n2CC(C)CN3Cc2ccccc2)n(C)c1=O (stereo not drawn)	-6	i	i	i	-0.01	i	x	x	x
SMILES	hERG protect	KCNK3 block	KCNQ1 block	KCNQ1 act	Kir21 block	KCNK9 block	KCNK9 inh conf	Kir21 sel	KCNK9 uninduced
COC(=O)c1c(C)cc(C)c2c1CC(C)(C)C2=O	-3	i	i	i	-1.6	i	x	x	x
CCCCSc1nnc(CCNC(=O)OC(C)(C)C)o1	-2	i	i	i	0.35	i	x	x	x
Cc1cc(C)nc(N/C(=N\S(=O)(=O)Cc2ccccc2)Nc2ccccc2Br)n1	-9	i	i	i	1.9	-9.4*	40%*	i	i
Cc1cc2c(cc1S(=O)(=O)NCCc1ccccc1)NC(=O)CO2	-7	i	i	i	-3	i	x	x	x
CCc1cccc(NC(=O)CCCSc2nc3ccccc3[nH]2)c1	-15	i	i	i	-1.1	i	x	x	x
CCCCc1ccc(NC(=O)CSc2nnc(CNC(=O)c3ccco3)o2)cc1	-5	i	i	i	-0.21	i	x	x	x
CCc1nc(N=C(N)N)nc2ccccc12	-2	x	i	i	-0.02	i	x	x	x
O=C1C(Cl)=C(NC2CCCCC2)C(=O)N1Cc1ccccc1	-8	i	i	i	-0.45	i	i	i	i
Cc1ccc(-c2nnc(SCC(=O)NC3CCCC3)n2N)cc1	x	i	x	x	x	x	x	x	x
Cc1ccccc1NC(=S)NCc1ccc2[nH]c3c(c2c1)CCCC3	-10	i	i	i	-0.66	i	i	i	i
Cc1ccc(SCC2(O)CCN(S(=O)(=O)c3ccc(Cl)cc3)CC2)cc1	-10	i	i	80*	-1.1	i	i	i	i
c1ccc(OCCn2c(-c3ccco3)nc3ccccc32)cc1	-13	i	i	i	0.41	i	x	x	x
CCN(CC)c1cccc(OC2=NS(=O)(=O)c3ccccc32)c1	-4	i	i	i	-0.59	i	x	x	x
